Source: PubChem BioAssay
PfHsp90 yeast 2 = inhibits growth of yeast expressing Plasmodium falciparum Hsp90; S. cerevisiae expressing PfHsp90, BacTiter-Glo ATP, 48 h; yeast lacking PDR1 and PDR3 efflux regulators; inhibition, % at 9.4 µM; 310,000 compounds, 0.32% hits;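 active means every replicate shows inhibition above about 80%, whatever the replicate mean, limit read from the data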;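 further: 0% = DMSO neutral controls and 100% = 20 µM radicicol positive controls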
T cruzi inh = blocks replication of Trypanosoma cruzi. T. cruzi beta-gal in NIH3T3, luminescence, 90 h. inhibition, % (concentration not given with the values). 300,000 compounds, 1.4% hits. AID 1885;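 active means mean inhibition across valid replicates above about 55%, limit read from the data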;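 further: signal also drops with host cell toxicity which is not excluded here; 0% = plate median of DMSO wells and 100% = zero luminescence signal; higher percent means less beta-gal luminescence so fewer parasites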
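System – NIH/3T3 host cells with β-galactosidase reporter T. cruzi · Doses – single 50 nL compound addition per well in DMSO · Reagent – 5000 T. cruzi trypomastigotes/well · Medium – Low-serum DMEM with 2% FBS · Timing – ≥90 h infection period, 3 h prior cell attachment · Evaluation – parasite load inhibition, % · Technique – GalScreen luminescence, 60 min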
CSC inhib = blocks cancer stem cells; inhibition, % at 7.5 µM; 300,000 compounds, 1.1% hits; cancer stem cell-like cells viability, luminescence; AID 2717; in the data active means inhibition above about 75%; tested in HMLE shEcad cells
HIF activator = HIF pathway transcriptional activation | activation, % at 7.5 µM (by protocol) | 300,000 compounds, 0.32% hits | U2OS HRE-luciferase reporter, luminescence; normalized: DMSO 0%, desferrioxamine 100% | AID 1910;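 active means mean activation of at least 10% of the iron chelator positive control signal, with at least half of replicates also reaching 10%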
SKKanGAS inh = inhibitors of SKKanGAS S. pyogenes growth in kanamycin (SK-promoter or general growth effect); BacTiter-Glo, 6 h; inhibition, % at 7.5 µM; 300,000 compounds, 1.3% hits;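 active means mean replicate score, as percent of positive control median, at least 50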;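 further: strain carries kanamycin resistance gene driven by streptokinase promoter and grows in 40 µg/ml kanamycin; loss of luminescence reflects streptokinase promoter inhibition or plain growth inhibition; 0% = median of DMSO wells and 100% = positive control at its reference dose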
Beta apoptosis = beta cell apoptosis inhibition; INS-1E cytokine-induced death, ATP luminescence, 48 h; percent of positive-control rescue, neutral wells zero; protection from apoptosis, % (concentration not given with the values); AID 435005; 300,000 compounds, 0.8% hits;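 active means Every replicate reaches about 75%, or at least half do and their mean reaches it too, limit read from the data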;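 further: 0% = cytokine-treated negative control wells and 100% = positive control rescue; higher means more ATP so stronger rescue from cytokine killing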
The depositor's hits bear a star; . = not tested or not shown. An excerpt weighted towards active compounds, which were near 3.6% of everything screened.

SMILES | PfHsp90 yeast 2 | T cruzi inh | CSC inhib | HIF activator | SKKanGAS inh | Beta apoptosis
COc1cccc(/C=N/NC(=O)CNC(=O)COc2ccccc2)c1O | -4 | 4 | 55 | 3 | 2 | 19
O=C1CC(=O)N(CCNc2ncc(C(F)(F)F)cc2Cl)C(=O)N1 | -16 | -6 | -24 | 0 | -6 | .
O=c1[nH]c(=O)c2[nH]c(=S)[nH]c2[nH]1 | -51 | . | . | . | . | .
COc1cccc(-c2nc(N3CCCC3)c3ccccc3n2)c1O | -36 | 22 | 11 | 1 | 1 | 4
CCOC(=O)Nc1nc(-c2ccccc2)c(C(=O)c2ccc(Cl)cc2)s1 | -18 | 22 | 81* | 0 | 36 | 19
NS(=O)(=O)c1ccc(N2N=C(c3ccccc3)CC2c2cccc(F)c2)cc1 (stereo not drawn) | -24 | 20 | 23 | 1 | 18 | 7
O=C(/C=C/c1ccccc1)c1cc(Br)ccc(=O)c1O | 82* | 48 | 93* | 0 | 98* | 17
CCc1ccc(-n2cc(-c3ccc(F)cc3)[n+]3c2SCCC3)cc1 | 7 | 56* | -8 | 0 | -1 | 110*
COc1ccc(CCC(=O)OCC(=O)Nc2sccc2C#N)cc1 | 1 | . | -15 | . | . | -3
Cc1ccc(C)c(N2CN(Cc3cccnc3)CNC2=S)c1 | 4 | 61* | . | 0 | -10 | .
O=C(Cn1ncc(N2CCOCC2)c(Cl)c1=O)c1ccc(Cl)cc1 | -50 | 8 | -10 | 1 | 5 | 2
CCc1nc(SCC(=O)N2c3ccccc3CC2C)c2c(C)c(C)sc2n1 (stereo not drawn) | . | 28 | 48 | -1 | 50* | 20
COc1ccc(CCNC(=O)c2cc(-c3cccs3)on2)cc1OC | -30 | 9 | 21 | 16* | 0 | 35
O=C(/C=C/c1ccc2c(c1)OCO2)NCCSCc1ccc(Cl)cc1 | 14 | -6 | 93* | 0 | -7 | -3
Cc1onc(-c2ccccc2Cl)c1C(=O)N1CCCCC1C (stereo not drawn) | -15 | 3 | -9 | -29 | 1 | -8
O=C(COC(=O)c1ccc(S(=O)(=O)N2CCCCC2)cc1)NCc1ccccc1 | -1 | . | -11 | . | . | 3
CC1(c2nnc(-c3cccc(Cl)c3)o2)CC(c2ccc(OC(F)(F)F)cc2)=NO1 (stereo not drawn) | -8 | -16 | 26 | 0 | 0 | -12
O=C(Nc1ccc(NC(=O)c2cccnc2)cc1)c1ccccc1 | -10 | -11 | -9 | 1 | -4 | 0
COc1ccc(Nc2c[nH]c(=O)[nH]c2=O)cc1 | 20 | . | . | . | . | .
O=C(Nc1nc(-c2ccccn2)cs1)C1COc2ccccc2O1 (stereo not drawn) | 103* | . | 38 | . | . | -1
O=C(c1ccc([N+](=O)[O-])s1)N1CCN(c2cccc(Cl)c2)CC1 | -2 | 47 | 37 | -2 | 7 | 92*
CCN(CC)S(=O)(=O)c1cccc(NC(=O)COC(=O)CCC(=O)c2ccc(F)cc2)c1 | -4 | -4 | . | 0 | -3 | .
Cc1cc(NC(=O)CSc2nc(-c3cccs3)cc(C(F)(F)F)n2)no1 | 5 | -34 | . | 0 | -18 | .
Cc1ccc(NC(=O)CN(C)C(=O)c2cccc(S(=O)(=O)N3CCc4ccccc43)c2)cc1 | . | . | 4 | . | . | 0
COc1ccc(CN(C)CC(=O)Nc2ccccc2C(=O)NC2CC2)cc1OC | 16 | . | . | . | . | .
SMILES | PfHsp90 yeast 2 | T cruzi inh | CSC inhib | HIF activator | SKKanGAS inh | Beta apoptosis
COC(=O)NNC(=O)c1ccc(Cl)cc1Cl | 0 | -18 | -8 | 0 | -6 | 2
COc1ccccc1/C=C/C(=O)NCC(=O)N/N=C/c1ccccc1[N+](=O)[O-] | -11 | 61* | 8 | 0 | -2 | 1
Cc1cccc(NCc2ccccc2O)n1 | 29 | 1 | 0 | 0 | 8 | -6
Oc1c(Br)cc2oc3c(c2c1CNCc1ccccc1)CCCC3 | 10 | -9 | -1 | -3 | 38 | -2
Nc1nonc1C(=O)N/N=C/c1cc(Br)ccc1O | -23 | 1 | 10 | 22* | -6 | 13
CCCCn1c2ccc(F)cc2c2nnc(SCCN3CCCCC3)nc21 | -15 | 59* | . | -1 | 0 | .
C/C(=N\NC(=S)Nc1cccc(C)c1)c1cc2ccccc2o1 | -17 | 44 | 14 | 0 | 67* | 17
CCS(=O)(=O)c1nc(S(=O)(=O)c2ccc(C)cc2)c(NCCN2CCOCC2)s1 | -16 | 36 | -13 | -1 | 54* | 7
CC(C)(C)OC(=O)NCCCC[C@H](NC(=O)c1nc[nH]c1C(=O)NC(c1ccccc1)c1ccccc1)C(=O)OC(C)(C)C | -9 | 56* | 35 | -1 | 27 | 24
Nc1c(C(=O)Nc2ccc(Cl)c(C(=O)O)c2)sc2nc3c(cc12)CCCC3 | 5 | -1 | 5 | 0 | 2 | -8
O=C1CCC[C@@H]2Cc3[nH]c4c(Cl)ccc(Cl)c4c3[C@@H]3CCN1[C@H]23 | 15 | 64* | 4 | 0 | 14 | -9
CC1(C)CC(=O)C2=C(C1)NC1=C(C(=O)c3ccccc31)C2c1ccccc1 (stereo not drawn) | -6 | 22 | -10 | 0 | 8 | 5
O=C(Nc1ccc(-c2csc(Nc3ccc(Cl)cc3)n2)cc1)c1cc([N+](=O)[O-])cc(C(F)(F)F)c1 | -29 | 23 | 149* | 0 | 75* | -2
Oc1ccc(C=NN=C2c3ccccc3-c3ccccc32)c(O)c1 | 137* | . | . | . | . | .
CN(C)CCCNC(=O)c1ccc(-c2nc(-c3ccc(Cl)cc3)cs2)cc1 | -142 | 65* | 100* | -7 | 10 | 47
Cc1c(C(=O)N2CCN(S(=O)(=O)c3cccs3)CC2)oc2ccc(F)cc12 | -37 | . | -11 | . | . | 1
Cc1c(-c2cccc(NC(=O)c3ccco3)c2)nc2ncccn12 | 2 | 65* | -1 | 1 | -1 | 3
O=c1[nH]nnc2c1cnn2-c1ccccc1 | 31 | . | . | . | . | .
COc1cc2c(-c3ccc(O)cc3)nc3c(c(C)nn3-c3ccccc3)c2cc1OC | -16 | . | 88* | . | . | 53
O=[N+]([O-])c1ccc(Cl)cc1C=NNc1ccccn1 | 3 | . | . | . | . | .
O=C(Nc1cnn(Cc2c(Cl)cccc2Cl)c1)C(c1ccccc1)c1ccccc1 | 0 | 55* | 18 | -1 | 5 | 20
O=C(C[C@H]1C[C@H](C(=O)N2CCCCC2)[C@@]2(CCc3ccccc3)c3[nH]c4cc(-c5ccco5)ccc4c3CCN2C1=O)NCc1cccc(C(F)(F)F)c1 | 11 | . | . | . | . | .
COc1ccc(C)cc1NC(=O)CN1CCN(S(=O)(=O)c2ccc(C(C)C)cc2)CC1 | -19 | 62* | 0 | 0 | 25 | .
CCc1n[nH]c(=S)n1/N=C/c1cc(OC)cc([N+](=O)[O-])c1O | -21 | 68* | 11 | -1 | 3 | 0
CCc1cc2c(COC(=O)c3cccc(NS(C)(=O)=O)c3)cc(=O)oc2cc1O | -9 | -1 | -1 | 0 | 50* | 5
Cc1ccc(CSc2nc3ccsc3c(=O)n2Cc2ccccn2)cc1 | 78* | 24 | 9 | 1 | 17 | 3
CCCCOC(=O)c1ccc(NC(=O)COC(=O)c2ccc3ncsc3c2)cc1 | . | . | -4 | . | . | 0
O=C(NC1CC1)C1=C[C@H](c2csc3ccccc23)C[C@H](OCCCCO)O1 | 10 | 7 | -19 | 1 | 3 | -1
